Data set [1] relates to IleRS. As to conditions: ref Hughes and Mellows, 1980; cited from earlier work.
In data set [2] the target is Pf-like human LysRS (Homo sapiens, UniProt Q15046, P300T/Q321V/T337S). Description: Thermal shift assay, Pf-like human LysRS. Format: binding. The gist of the method: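 Pf-like human LysRS (residues 70-584) was co-expressed in E. coli BL21(DE3) with His-tagged AIMP2/p38 1-36 and purified by Ni affinity and gel filtration. A 2× mix held 4 μM protein in Tris-HCl pH 8.0/NaCl/DTT, plus 40 μM test compound, 1 mM lysine, 40 μM ATP or 2 mM CaCl2. It sat 30 min at room temperature, then was chilled and mixed 1:1 with dye. Fluorescence was read during heating from 10 to 90 °C at 1 °C/min, averaging 8 curves. Tm was fitted by Levenberg-Marquardt. Kd was extrapolated to 25 °C, assuming 62760 J/mol binding enthalpy. Kd was not determined for negative ΔTm.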
Sequence of Pf-like human LysRS (Q15046 70-584 P300T/Q321V/T337S): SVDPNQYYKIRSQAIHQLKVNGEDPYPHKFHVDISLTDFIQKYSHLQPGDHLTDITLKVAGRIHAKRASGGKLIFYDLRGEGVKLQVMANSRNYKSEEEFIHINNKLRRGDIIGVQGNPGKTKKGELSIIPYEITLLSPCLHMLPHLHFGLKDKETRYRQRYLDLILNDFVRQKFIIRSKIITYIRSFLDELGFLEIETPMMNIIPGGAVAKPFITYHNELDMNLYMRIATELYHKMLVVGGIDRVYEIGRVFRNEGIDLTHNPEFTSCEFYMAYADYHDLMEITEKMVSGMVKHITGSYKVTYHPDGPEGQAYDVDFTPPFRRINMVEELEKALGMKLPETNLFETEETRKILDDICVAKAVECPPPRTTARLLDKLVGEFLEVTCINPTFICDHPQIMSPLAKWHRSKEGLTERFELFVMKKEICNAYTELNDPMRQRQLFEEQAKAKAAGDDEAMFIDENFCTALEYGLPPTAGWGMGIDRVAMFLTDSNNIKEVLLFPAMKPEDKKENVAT
Sequence of Pf-like human LysRS (Q13155 1-36 partner limits assumed): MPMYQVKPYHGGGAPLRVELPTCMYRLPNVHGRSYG

The target of data set [3] is HsLysRS (Homo sapiens, UniProt Q15046). Put plainly: Thermal shift assay, HsLysRS. The format is binding.
Sequence of HsLysRS (Q15046 70-584): as the sequence (Q15046 70-584 P300T/Q321V/T337S) above, with T231P, V252Q, S268T counted along it
Sequence of HsLysRS (Q13155 1-36 partner limits assumed): as the sequence (Q13155 1-36 partner limits assumed) above
Data set [4] has as its target T1, PfLysRS (Plasmodium falciparum, UniProt Q8IDJ8). Description: Thermal shift assay, PfLysRS. Format: binding, P. falciparum.
In data set [5] the test system is blood- and liver- stage Plasmodium falciparum parasite forms. Particulars: Plasmodium parasites compared to mammalian cells; ref Hoepfner et al., 2012; cited from earlier work.
Data set [6] relates to Colletotrichum gloeosporioides. As to conditions: CP at 30 μM; ref Wang et al., 2013; cited from earlier work.
Data set [7] has as its system Colletotrichum acutatum. As to conditions: CP at 30 μM; ref Wang et al., 2013; cited from earlier work.
Data set [8] concerns yeast LysRS Q324V and T340S. Particulars: Q324V and T340S mutations of yeast LysRS; ref Hoepfner et al., 2012; cited from earlier work.
Data set [9] concerns Colletotrichum fragariae. As to conditions: CP at 30 μM; ref Wang et al., 2013; cited from earlier work.
Data set [10] deals with Phomopsis viticola. Particulars: CP at 30 μM; ref Wang et al., 2013; cited from earlier work.
Data set [11] deals with T1, PfLysRS. Particulars: yeast-growth-based assay; ref Hoepfner et al., 2012; cited from earlier work.
The subject of data set [12] is E. coli. Particulars: up to 100 μg/ml CP; ref Anke, 1979; cited from earlier work.
In data set [13] the test system is human cells. Particulars: ref Hoepfner et al., 2012; cited from earlier work.
Where [14] appears, read: Pf-like human LysRS, ligand alone (no lysine co-ligand for ATP/CP).
Setting [15] is: PfLysRS, ligand alone (no lysine co-ligand), estimated from ΔTm, 25°C.
Setting [16] is: Pf-like human LysRS, with lysine.
The mark [17] stands for this setting: HsLysRS, ligand alone (no lysine co-ligand for ATP/CP).

Where two headings read alike, the source gives them in different places. Some results are limits rather than exact numbers.

As for `C/C(=C\C(=O)OCCCCCCCCC(=O)O)C[C@@H]1OC[C@H](C[C@@H]2O[C@H]2[C@@H](C)[C@H](C)O)[C@@H](O)[C@H]1O` [mupirocin], the “selectivity for pathogenic over mammalian IleRS” value in data set [1] is “about 8000 fold”.

By ΔTm is commonly meant the change in melting temperature against a reference sample. Broadly, the Kd is a measure of binding affinity in units of concentration. For `NCCCC[C@H](N)C(=O)O` [Lysine, L-lysine], the results for the ΔTm in [2] (setting [14]) and in data set [3] were -0.2 °C and 0.1 °C, respectively. For the same compound, the values for the Kd in data set [3] and in [4] (setting [15]) were 84900 nM and 34100 nM, respectively. In data set [4] (read-out: ΔTm), the ΔTm at 1000 µM came out at 2.7 °C.

For `C[C@H]1CCC[C@H](C[C@H]2Cc3cc(O)cc(O)c3C(=O)O2)O1` [CP, cladosporin], the Kd is 2100 nM in data set [2]; 3300 nM in data set [3]; roughly 2.4 nM in data set [4] (PfLysRS, K-CP (with lysine)); 1500 nM in [4] (setting [15]); 2.4 nM in [4] (PfLysRS, with lysine, estimated from ΔTm, 25°C). Also, the “stabilization effect (melting temperature)” value in [2] (Pf-like human LysRS, CP even with the presence of lysine) was less than 2 °C; in data set [3] (HsLysRS, CP even with the presence of lysine) it was less than 2 °C. The ΔTm was -1.1 °C in [2] (setting [14]); 1.0 °C in data set [2] (setting [16]); -0.8 °C in [3] (setting [17]); 0.3 °C in data set [3] (HsLysRS, with lysine). Moreover, in data set [5], the “selectivity index (IC50/CC50)” value was greater than 111. For the same compound, the inhibition of growth entry in data set [6], in data set [7], in [9] and in data set [10] was “over 80%” in each case. Moreover, in data set [8], the “increase of sensitivity for CP inhibition” value was 40 fold. Further, in data set [11], the “potency against PfLysRS relative to HsLysRS or yeast LysRS” value is on record as 1000 fold. For the same compound, the “binding affinity tighter than in HsLysRS” value in data set [4] (PfLysRS vs HsLysRS, with lysine) was found to be 1375 fold. In data set [4] (PfLysRS, 17.1 °C vs 2.4 °C), the “stabilization by CP together with lysine relative to CP-alone” value is reported as 7 fold. Also, in [4] (PfLysRS, CP, lysine replaced with any of the other 19 non-cognate amino acids), the “stabilization effect with non-cognate amino acids” value is given as “did not yield stabilization effect”. Also, the “increase of binding affinity by the presence of lysine” value in [4] (PfLysRS, Kd with lysine vs no lysine) turned out to be 625 fold. The ΔTm at 40 µM in data set [4] (read-out: ΔTm) is 2.4 °C. For the same compound, the “effect on growth of E. coli” value in data set [12] was “not affected”. In addition, the “effect on the growth of human cells” value in data set [13] is “little effect”.

As to `Nc1ncnc2c1ncn2[C@@H]1O[C@H](COP(=O)(O)OP(=O)(O)OP(=O)(O)O)[C@@H](O)[C@H]1O` [ATP], the ΔTm was -0.9 °C in data set [2] (setting [14]); 0.9 °C in data set [2] (setting [16]); -0.2 °C in data set [3] (setting [17]); 0.9 °C in data set [3] (HsLysRS, with lysine); 0.6 °C in data set [4] (PfLysRS, with lysine). Moreover, the Kd in data set [2] (Pf-like human LysRS, with lysine, estimated from ΔTm, 25°C) was 2200 nM; in data set [3] (HsLysRS, with lysine, estimated from ΔTm, 25°C), 2800 nM.

Values taken from publication PMC4503318 (Chemistry & biology, 2015).
